In ChEMBL document CHEMBL4017532, “Multifunctional Hybrid Compounds Derived from 2-(2,5-Dioxopyrrolidin-1-yl)-3-methoxypropanamides with Anticonvulsant and Antinociceptive Properties” (J Med Chem, 2017):
Calls of active or inactive are those of the source.

Columns and labels:
[1] = system: Mus musculus; experiment: Analgesic activity in Albino Swiss CD-1 mouse assessed as increase in pain response latency administered at 4 mg/kg, ip treated up to 90 mins prior to tet by hot plate assay; format: functional, organism-based
In short: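 Adult male Albino Swiss CD-1 mice (18−25 g), 6−12 per group, each used once. Drug given ip suspended in 1% aqueous Tween 80; vehicle controls received Tween 80. Mice were put back on the hot plate at 15, 30, 45, 60 and 90 min after dosing, and latency to pain reaction was recorded. Data are means ± SEM, analysed by ANOVA with post hoc tests.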

[2] = system: Mus musculus; experiment: Anticonvulsant activity in Albino Swiss CD-1 mouse assessed as protection against maximal electroshock-induced seizures by measuring time to peak effect at 100 mg/kg, ip pretreated up to 2 hrs followed by 50 Hz current induction for […]; format: functional
[3] = system: Mus musculus; experiment: Anticonvulsant activity in ip dosed Albino Swiss CD-1 mouse assessed as protection against maximal electroshock-induced seizures pretreated up to 2 hrs followed by 50 Hz current induction for […] measured at time to peak effect; format: functional; settings: Swiss CD-1, ip
[4] = system: Mus musculus; experiment: Protection index, ratio of TD50 for neurotoxicity in ip dosed Albino Swiss CD-1 mouse to ED50 for ip dosed maximal electroshock induced seizure Albino Swiss CD-1 mouse
In short: (§1)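 Acute neurological toxicity after ip dosing (1% Tween 80 suspension) was assessed in the mouse chimney test. TD50 with 95% confidence limits was derived by probit analysis. Protective index is TD50 from the chimney test divided by ED50 from the MES, scPTZ or 6 Hz test.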

[5] = system: Mus musculus; experiment: Protection index, ratio of TD50 for neurotoxicity in ip dosed Albino Swiss CD-1 mouse to ED50 for ip dosed Albino Swiss CD-1 mouse model of 6 Hz-induced siezures; in short: as §1
[6] = system: Mus musculus; experiment: Anticonvulsant activity in ip dosed Albino Swiss CD-1 mouse assessed as protection against 32 mA current-induced seizure treated up to 2 hrs prior to 6-Hz current induction measured at time to peak effect; format: functional; settings: Swiss CD-1, ip
[7] = Neurotoxicity in ip dosed Albino Swiss CD-1 mouse assessed as induction of motor impairment measured up to 60 secs by chimney test; format: toxicity, organism-based; settings: in vivo; in short: as §1
[8] = target: Cytochrome P450 3A4 (Homo sapiens, UniProt P08684); experiment: Inhibition of human CYP3A4 assessed as reduction in luciferin-PPXE conversion to D-luciferin at 12.5 to 25 uM by luminescence assay; format: ADME
Chain of Cytochrome P450 3A4 (P08684 whole entry): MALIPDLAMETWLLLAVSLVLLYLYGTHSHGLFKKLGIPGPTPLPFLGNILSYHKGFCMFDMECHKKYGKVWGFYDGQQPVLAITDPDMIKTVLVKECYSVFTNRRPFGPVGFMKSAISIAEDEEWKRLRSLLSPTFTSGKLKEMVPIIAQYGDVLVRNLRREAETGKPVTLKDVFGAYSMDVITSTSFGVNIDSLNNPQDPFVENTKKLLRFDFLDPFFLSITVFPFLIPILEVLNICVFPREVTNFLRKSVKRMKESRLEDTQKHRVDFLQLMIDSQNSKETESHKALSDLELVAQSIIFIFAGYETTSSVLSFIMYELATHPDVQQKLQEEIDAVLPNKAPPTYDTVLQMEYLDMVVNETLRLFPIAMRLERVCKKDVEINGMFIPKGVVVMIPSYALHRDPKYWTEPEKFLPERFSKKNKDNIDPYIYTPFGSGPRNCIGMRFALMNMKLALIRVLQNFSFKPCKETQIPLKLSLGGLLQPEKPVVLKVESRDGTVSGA
In short: (§2)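 P450-Glo luminescence assays used recombinant human CYP3A4 or CYP2D6 with conversion of luciferin-PPXE to D-luciferin. Ketoconazole (CYP3A4) and quinidine (CYP2D6) served as reference inhibitors.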

[9] = system: Mus musculus; experiment: Anticonvulsant activity in Albino Swiss CD-1 mouse assessed as protection against maximal electroshock-induced seizures at 100 mg/kg, ip pretreated up to 2 hrs followed by 50 Hz current induction for […] relative to control; format: functional
[10] = Retention time of the compound by LC-MS method
[11] = system: Mus musculus; experiment: Anticonvulsant activity in Albino Swiss CD-1 mouse assessed as protection against 6 Hz current-induced seizure at 100 mg/kg, ip pretreated up to 2 hrs followed by 6 Hz current induction for 3 secs relative to control; format: functional
[12] = system: Mus musculus; experiment: Anticonvulsant activity in Albino Swiss CD-1 mouse assessed as protection against 6 Hz current-induced seizure at 100 mg/kg, ip pretreated up to 0.5 hrs followed by 6 Hz current induction for 3 secs relative to control; format: functional
[13] = system: Liver; experiment: Drug level in human liver microsomes treated with 1-{1-[4-(3-Trifluoromethylphenyl)piperazin-1-yl]-3-methoxy-1-oxopropan-2-yl}pyrrolidine-2,5-dione preincubated for 5 mins followed by NADPH addition measured after 2 hrs by LC-MS method; format: ADME, microsome
[14] = system: Mus musculus; experiment: Anticonvulsant activity in Albino Swiss CD-1 mouse assessed as inhibition of pentylenetetrazole-induced seizures by measuring time to peak effect at 100 mg/kg, ip administered up to 2 hrs prior to PTZ induction measured for 30 mins; format: functional
[15] = system: Liver; experiment: Drug level in human liver microsomes treated with 1-{1-[4-(4-Trifluoromethylphenyl)piperazin-1-yl]-3-methoxy-1-oxopropan-2-yl}pyrrolidine-2,5-dione preincubated for 5 mins followed by NADPH addition measured after 2 hrs by LC-MS method; format: ADME, microsome
[16] = system: Mus musculus; experiment: Anticonvulsant activity in Albino Swiss CD-1 mouse assessed as inhibition of pentylenetetrazole-induced seizures at 100 mg/kg, ip administered up to 2 hrs prior to PTZ induction measured after 30 mins relative to control; format: functional; parameters: scale not given: the % may be the effect or the level left
[17] = target: Cytochrome P450 2D6 (Homo sapiens, UniProt P10635); experiment: Inhibition of human CYP2D6 assessed as reduction in luciferin-PPXE conversion to D-luciferin at 12.5 to 25 uM by luminescence assay; format: ADME; in short: as §2
Chain of Cytochrome P450 2D6 (P10635 whole entry): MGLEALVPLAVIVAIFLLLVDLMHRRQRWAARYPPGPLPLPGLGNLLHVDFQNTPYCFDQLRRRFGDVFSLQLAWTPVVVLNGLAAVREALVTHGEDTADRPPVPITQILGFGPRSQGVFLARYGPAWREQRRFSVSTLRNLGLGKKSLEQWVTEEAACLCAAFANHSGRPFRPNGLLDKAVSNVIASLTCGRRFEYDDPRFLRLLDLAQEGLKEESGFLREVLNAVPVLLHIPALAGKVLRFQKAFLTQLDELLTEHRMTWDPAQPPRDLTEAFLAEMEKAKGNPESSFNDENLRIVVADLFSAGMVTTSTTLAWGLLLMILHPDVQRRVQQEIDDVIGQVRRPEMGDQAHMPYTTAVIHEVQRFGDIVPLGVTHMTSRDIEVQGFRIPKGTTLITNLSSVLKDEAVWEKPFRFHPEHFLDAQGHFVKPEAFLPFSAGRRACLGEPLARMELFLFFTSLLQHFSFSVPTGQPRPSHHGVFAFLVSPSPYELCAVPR

[18] = system: Mus musculus; experiment: Antiallodynic activity in oxaliplatin-induced Albino Swiss CD-1 mouse model of peripheral neuropathy assessed as elevation in pain sensitivity threshold at 150 mg/kg, ip administered 30 mins prior to oxaliplatin challenge relative to control; format: functional
In short: (§3)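 Male CD-1 mice, 18–25 g, that had developed oxaliplatin-induced tactile allodynia were dosed ip 30 min before testing. Doses were 25, 50 or 100 mg/kg, or 50, 100 or 150 mg/kg for the reference. Vehicle was 1% aqueous Tween 80. Paw-withdrawal force was measured by von Frey filaments. Data are mean ± SEM, analysed by repeated-measures ANOVA with Dunnett's test against oxaliplatin plus vehicle mice.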

[19] = system: Mus musculus; experiment: Antinociceptive activity in Albino Swiss CD-1 mouse assessed as inhibition of formalin-induced neurogenic pain response at 100 mg/kg, ip administered 30 mins before formalin injection measured up to 5 mins relative to control; format: functional; settings: Swiss CD-1, ip
In short: (§4)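 Male CD-1 mice were given test agents ip 30 min before subcutaneous intraplantar formalin. Doses were 12.5, 25 or 50 mg/kg, or 100, 150 or 200 mg/kg for the reference. Vehicle was 1% Tween 80 at 10 mL/kg. Paw licking time was recorded in phase I (0–5 min) and phase II (15–30 min). Data are mean ± SEM of 8–10 mice, by Dunnett's test. ED50 was obtained by log-probit analysis with 95% confidence limits.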

[20] = system: Mus musculus; experiment: Antinociceptive activity in Albino Swiss CD-1 mouse assessed as inhibition of capsaicin-induced nociception by measuring time spent licking injected paw at 200 mg/kg, ip administered 30 mins mins prior to capsaicin challenge measured for 5 mins relative to control; format: functional; settings: Swiss CD-1, ip
In short: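 Mice (male CD-1, 18–25 g) were pretreated ip 30 min before intraplantar capsaicin. Doses were 25, 50 or 100 mg/kg, or 100, 150 or 200 mg/kg for the reference. Vehicle was 1% Tween 80 at 10 mL/kg. Duration of nociceptive response was scored over 5 min after injection. Data are mean ± SEM of 8–10 mice, by one-way ANOVA with Dunnett's test against vehicle.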

[21] = system: Mus musculus; experiment: Antiallodynic activity in oxaliplatin-induced Albino Swiss CD-1 mouse model of peripheral neuropathy assessed as elevation in pain sensitivity threshold at 100 mg/kg, ip administered 30 mins prior to oxaliplatin challenge relative to control; format: functional; in short: as §3
[22] = system: Mus musculus; experiment: Antiallodynic activity in oxaliplatin-induced Albino Swiss CD-1 mouse model of peripheral neuropathy assessed as elevation in pain sensitivity threshold at 50 mg/kg, ip administered 30 mins prior to oxaliplatin challenge relative to control; format: functional; in short: as §3
[23] = system: Mus musculus; experiment: Antinociceptive activity in Albino Swiss CD-1 mouse assessed as inhibition of formalin-induced neurogenic pain response at 150 mg/kg, ip administered 30 mins before formalin injection measured up to 5 mins relative to control; format: functional; settings: Swiss CD-1, ip; in short: as §4
[24] = system: Mus musculus; experiment: Antinociceptive activity in Albino Swiss CD-1 mouse assessed as inhibition of formalin-induced neurogenic pain response at 200 mg/kg, ip administered 30 mins before formalin injection measured up to 5 mins relative to control; format: functional; settings: Swiss CD-1, ip; in short: as §4
[25] = system: Mus musculus; experiment: Analgesic activity in Albino Swiss CD-1 mouse assessed as increase in pain response latency administered at 150 mg/kg, ip treated up to 90 mins prior to tet by hot plate assay; format: functional, organism-based
In short: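 Male CD-1 mice, 18–25 g, 6–12 per group, given test agents as 1% aqueous Tween 80 suspension ip. Doses were 50, 100 or 150 mg/kg, with morphine hydrochloride at 4 mg/kg as reference. Mice were placed on the hot plate 15, 30, 45, 60 and 90 min after dosing, and latency to pain reaction was recorded.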

CN1CC[C@]23c4c5ccc(O)c4O[C@H]2[C@@H](O)C=C[C@H]3[C@H]1C5
Activity [1]: Active

COC[C@H](C(=O)N1CCN(c2ccc(C(F)(F)F)cc2)CC1)N1C(=O)CCC1=O
Time [2]: 0.25 to 1 h
ED50 [3]: 80.9 to 88.9 mg/kg
Ratio TD50/ED50 [4]: 1.9 - 2.1
Ratio TD50/ED50 [5]: 8 - 9.2
ED50 [6]: 21.1 to 22.1 mg/kg
TD50 at 1 min [7]: 167 to 194 mg/kg

COCC(C(=O)N1CCN(c2cccc(Cl)c2)CC1)N1C(=O)CCC1=O (configuration not stated)
Time [2]: 0.25 to 0.5 h
inhibition (INH) [8]: Not Active
ED50 [3]: 79.7 to 87 mg/kg
Ratio TD50/ED50 [4]: 2.4 - 2.6
Ratio TD50/ED50 [5]: 6.9 - 7.3
Activity [9]: <=75%
Retention time [10]: 5.72 min
Activity [11]: <=75%
ED50 [6]: 26.1 to 32.7 mg/kg
TD50 at 1 min [7]: 192 to 226 mg/kg

O=C(C(CO)N1C(=O)CCC1=O)N1CCN(c2cccc(C(F)(F)F)c2)CC1 (configuration not stated)
Efficacy [12]: 50%

COCC(C(=O)N1C=CN(c2cccc(C(F)(F)F)c2)CC1)N1C(=O)CCC1=O (configuration not stated)
Drug metabolism [13]: Metabolite_Detected
Retention time [10]: 6.33 min

COCC(C(=O)N1CCN(c2cccc(OC)c2)CC1)N1C(=O)CCC1=O (configuration not stated)
Time [2]: 0.25 h
Activity [11]: <=75%
ED50 [6]: > 100 mg/kg

CCC1(C)CC(=O)NC1=O (configuration not stated) [ETHOSUXIMIDE]
Time [2]: 0.25 h
ED50 [3]: > 500 mg/kg
Ratio TD50/ED50 [5]: 3.2
Time [14]: 0.25 h
ED50 [6]: 222 mg/kg
TD50 at 1 min [7]: 722 mg/kg

COCC(C(=O)N1C=CN(c2ccc(C(F)(F)F)cc2)CC1)N1C(=O)CCC1=O (configuration not stated)
Retention time [10]: 6.23 min
Drug metabolism [15]: Metabolite_Detected

COCC(C(=O)N1CCN(c2cccc(C(F)(F)F)c2)CC1)N1C(=O)CCC1=O (configuration not stated)
inhibition (INH) [8]: Not Active
Retention time [10]: 6.08 min
Activity [16]: 50%
Activity [11]: <=75%
inhibition (INH) [17]: Not Active

CCCC(CCC)C(=O)O [VALPROIC ACID]
Time [2]: 0.5 h
Activity [18]: 151.5%
inhibition in vivo at 100 mg/kg [19]: 15.7%
inhibition in vivo at 200 mg/kg [20]: 42.2%
Activity [21]: 121%
Time [14]: 0.5 h
Activity [22]: 105%
inhibition in vivo at 150 mg/kg [23]: 25.8%
inhibition in vivo at 200 mg/kg [24]: 29.2%
Activity [25]: inactive
TD50 at 1 min [7]: 373 mg/kg
